# From PubChem
# Only some compounds are listed: those with a hit (about 0.89% of all), similar ones and a draw of the others.
# hiPSC survival: increases survival of single human iPS cells; hiPSC single-cell survival, ATPlite luminescence; 100% = ROCK inhibitor wells, 0% = DMSO; survival enhancement, % at 20 µM; hit rate 0.044% among 360,000; AID 602274; in the data active means survival enhancement above about 18%;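 further: cells exposed to compounds for 16 hours before the ATP read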
# PG9 binder: binds the HIV-1 gp120 antibody PG9; AID 624416; inhibition, % at 6.7 µM; hit rate 0.43% among 360,000; TR-FRET gp120-PG9 antibody binding; in the data active means inhibition above about 8.5%
# Arr AP2 block: blocks beta-arrestin peptide binding to AP2 adaptin; hit rate 0.31% among 340,000; inhibition, % at 10 µM; FITC-arrestin peptide / GST-AP2 beads, flow cytometry; AP2 beta2 appendage carries R879A mutation;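 active means inhibition above a set limit, near 3 SD of compounds lacking own fluorescence, cut at about 54% in these data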
#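 Measured by: flow cytometry, FL1 (488/535 nm); Material: AP2 appendage R879A on GSH beads; Evaluation: percent response; Timing: pre-incubation 12 min, peptide binding 1 h, room temperature; Also added: 50 nM FITC-arrestin peptide; Medium: PBS with 0.05% Tween 20 and 0.1% BSA.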
# ABCB6 inh MLPCN: blocks the human ABCB6 transporter; Q9NP58; K562-ABCB6 porphyrin accumulation, flow cytometry, 1 h; active compounds read low; fluorescence ratio to DMSO, % at 10 µM; hit rate 0.19% among 360,000;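 active means fluorescence ratio to DMSO below 75%, the collection mean minus 3 SD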;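 further: signal is porphyrin accumulated inside mitochondria; lower ratio means ABCB6 inhibition with less porphyrin fluorescence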
# PG9 binder conf: PG9 antibody binding, confirmed; inhibition, % at 6.7 µM; shares compounds with PG9 binder; hit rate 90% among 1,500; AID 651571; TR-FRET PG9 antibody binding, biochemical; in the data active means inhibition above about 9%
# PGV04 counter: PGV04 control antibody binding, counter-screen; shares compounds with PG9 binder; TR-FRET PGV04 antibody-gp120 binding, biochemical; inhibition, % at 6.7 µM; hit rate 95% among 1,500; AID 651604; in the data active means inhibition above about 9.5%
# Numbers stand for hits; n = inactive; x = no result given.
SMILES,hiPSC survival,PG9 binder,Arr AP2 block,ABCB6 inh MLPCN,PG9 binder conf,PGV04 counter
S=c1nc(COc2ccccc2)[nH]c2ccccc12,n,12.8,n,n,9.2,9.4
COc1ccccc1CCn1cnc(-c2ccc(Br)cc2)c1CC(C)C,x,n,x,x,x,x
COc1cccc(NC(=S)NCCN2CCOCC2)c1,n,n,n,n,x,x
Cc1ccc2[nH]c(=O)c(CN(C(=O)c3cccs3)c3ccccc3)cc2c1,n,n,n,n,x,x
Cc1cc(OCC(=O)NCCc2ccc(S(N)(=O)=O)cc2)c2c(C)c(C)c(=O)oc2c1,n,10.4,n,n,14.1,25.2
COc1ccccc1CCn1cnc(-c2cccc(Br)c2)c1CC(C)C,x,n,x,x,x,x
CC(C)(C)OC(=O)[C@H](Cc1ccccc1)NC(=O)c1ncn2c1c(=O)[nH]c1ccc(Br)cc12,n,n,x,n,x,x
COC(=O)C1=C(C)N(Cc2ccc(Br)cc2)C(=S)NC1c1cccc(OC)c1 (stereo not given),x,n,x,x,x,x
CCN(CC)CCCN(Cc1cc2ccc(C)c(C)c2[nH]c1=O)C(=O)NC1CCCCC1,n,n,n,n,x,x
CCOc1cc(OCC)cc(C(=O)N2CCC[C@@H]2C(=O)N2CCC[C@@H]2C(=O)NCc2cccc(OC)c2)c1,x,n,x,x,x,x
CCC1(CC)Cc2ccccc2-c2[nH]c(=S)[nH]c(=O)c21,n,17,n,n,n,n
O=C(NCc1ccccc1)c1ccc(-c2cn[nH]c2)c2ccoc12,107,n,x,n,x,x
Cc1nc(SCC(=O)NC(C)c2ccccc2)c2oc3ccccc3c2n1 (stereo not given),n,15,n,n,n,9.6
CCCC(=O)Nc1ccc(C(=O)Nc2ccc([N+](=O)[O-])cc2OC)cc1,n,10.2,n,n,9.5,16.7
COC(=O)[C@]12C[C@H](CC(=O)NCCCCc3ccccc3)C(=O)N(Cc3ccccc3)C1=C[C@H](C(C)C)O[C@@H]2C1CC1,x,n,x,x,x,x
CCNC(=O)N1C[C@H]2CON(C)[C@H]2C[C@H]1c1ccc(N2CCCCC2)cc1,x,n,x,x,x,x
C[C@H](O)[C@@H]1CN2CCc3ccc(-c4ccc5c(c4)OCO5)cc3[C@@H]2C[C@@H]1N(C)C(=O)c1cccc(Cl)c1,x,n,x,x,x,x
CCCCn1c(SCC(=O)c2ccc(OCC)cc2)nc2cc(S(N)(=O)=O)ccc21,n,19.0,n,n,22.1,35.3
Cc1ccc(S(=O)(=O)N(C)[C@H]2C[C@H]3c4[nH]c5c(-c6ccccc6)cccc5c4CCN3C(=O)[C@H]2[C@H](C)O)cc1,x,n,x,x,x,x
CSc1ccc(C#N)cc1NC(=O)c1ccc(Cl)cc1Cl,n,11,n,n,19,24
COC(=O)C1=C(C)N(C)C(=NCc2ccc(OC)cc2)NC1c1cccc(F)c1 (stereo not given),x,n,x,x,x,x
Cc1ccc(OCCC(=O)OCC(=O)c2ccc3c(c2)NC(=O)CO3)cc1,n,27,n,n,20,38
Cc1nc(SCC(=O)Nc2nccs2)c(C#N)c(C)c1C,n,33.3,n,n,43.6,66.1
CN1CCCCC(NC(=O)c2ccc(F)cc2)C1=O (stereo not given),x,n,x,x,x,x
CN1OC[C@@H]2CN(CC3CCCCC3)[C@H](c3ccc(-c4ccc(C#N)cc4)cc3)C[C@@H]21,x,n,x,x,x,x
SMILES,hiPSC survival,PG9 binder,Arr AP2 block,ABCB6 inh MLPCN,PG9 binder conf,PGV04 counter
Cc1onc(-c2c(F)cccc2Cl)c1C(=O)Nc1nnc(C(F)(F)F)s1,n,24,n,n,30,42
CC(C)c1[nH]nc2c1C(c1ccc(F)cc1)N(Cc1ccccc1)C2=O (stereo not given),x,n,x,x,x,x
CC(=O)c1sc(NC(=O)C(C)C)nc1C,n,47.7,n,n,46.4,64.4
Cc1nc(SCC(=O)NCc2ccccc2)c2c(=O)n(C)c(=O)n(C)c2n1,n,14,n,n,n,n
COCCN(C(=O)C1CCCC1)c1c(N)n(Cc2ccccc2)c(=O)[nH]c1=O,n,n,n,n,x,x
COCCCNC(=O)C[C@H]1C[C@@]2(C(=O)OC)C(=C[C@H](COCc3ccccc3)O[C@@H]2C)N(Cc2ccc3c(c2)OCO3)C1=O,x,n,x,x,x,x
CCCCOc1ccc(NC(=O)CN2CCN(CC)CC2)cc1,n,n,n,n,x,x
COC(=O)c1ccc(CSc2ncnc3c2oc2ccccc23)o1,n,15,n,n,43,80
